Test [1] relates to Rattus norvegicus. As to the kind of experiment: Marrow area measured Histomorphometrically after a dose of 6000 ug/kg in Tibial Diaphysis. It is filed as functional.
Test [2] concerns Rattus norvegicus. Briefly: Mineral surface/bone surface measured Histomorphometrically after a dose of 6000 ug/kg in proximal tibial metaphysis. It is filed as functional. The essentials: (§1)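 Positive-control arm: rats ovariectomized at six months, then from day 60 given PGE2 at 6 mg/kg/day for 60 days. Labels were xylenol orange 90 mg/kg before treatment and calcein 10 mg/kg 14 and 4 days before sacrifice. The tibia was read by fluorescent-light histomorphometry; metaphysis region 1–4 mm distal to the growth plate junction.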

Test [3] deals with Rattus norvegicus. Briefly: Bone Volume /Tissue Volume (%)measured using micro Computed Tomography(CT) after a dose of 6000 ug/kg in Vertebral Bone. It is filed as functional. A digest of the protocol:
(§2)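 Micro-CT of the fifth lumbar vertebra, measuring cancellous bone volume and architecture. Rats were 6 months old, OVX 60 days before treatment, then dosed daily for 60 days. Test-agent doses were 10–3000 µg/kg, given as a once-daily subcutaneous injection; 6 mg/kg/day was given to the positive-control group. Groups were compared with vehicle by ANOVA plus LSD test.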

The test system of test [4] is Rattus norvegicus. Briefly: Tissue area measured Histomorphometrically after a dose of 6000 ug/kg in Tibial Diaphysis. It is filed as functional. The essentials: (§3)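 A positive-control group of ovariectomized rats was injected daily at 6 mg/kg/day for 60 days, starting 60 days after surgery. Xylenol orange (90 mg/kg) was given before treatment and calcein (10 mg/kg) 14 and 4 days before sacrifice. Tibiae were read by fluorescent-light histomorphometry.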

The subject of test [5] is Rattus norvegicus. Briefly: Trabecular thickness measured Histomorphometrically after a dose of 6000 ug/kg in proximal tibial metaphysis. The test is classed as functional, Trabecula. A digest of the protocol: (§4)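 A positive-control group of ovariectomized rats was injected daily at 6 mg/kg/day for 60 days, beginning 60 days post-surgery. Fluorochrome labels were xylenol orange (90 mg/kg) before treatment and calcein (10 mg/kg) 14 and 4 days before sacrifice. Histomorphometry covered the proximal tibial metaphysis 1-4 mm below the growth plate-metaphyseal junction.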

In test [6] the test system is Rattus norvegicus. As to the kind of experiment: Bone Formation rate/tissue vol measured Histomorphometrically after a does of 6000 ug/kg in proximal tibial metaphysis. It is filed as functional. The essentials: (§5)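 Proximal tibial metaphysis, 1 to 4 mm distal to the growth plate–metaphyseal junction, assessed by histomorphometry in 6-month-old female rats. Rats were ovariectomized (OVX) 60 days before dosing, then given daily injections for 60 days. Fluorochrome labels were xylenol orange 90 mg/kg before treatment and calcein 10 mg/kg at 14 and 4 days before sacrifice. Groups were compared with vehicle by ANOVA plus LSD test.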

Test [7] deals with Rattus norvegicus. As to the kind of experiment: Mineral apposition measured Histomorphometrically after a dose of 6000 ug/kg in proximal tibial metaphysis. The test is classed as functional. The essentials: as §1
Test [8] concerns Rattus norvegicus. As to the kind of experiment: Endosteal mineralizing surface measured Histomorphometrically after a does of 6000 ug/kg in Tibial Diaphysis. The test is classed as functional.
The test system of test [9] is Rattus norvegicus. Briefly: Periosteal mineralizing surface measured Histomorphometrically after a does of 6000 ug/kg in Tibial Diaphysis. The test is classed as functional. The essentials: as §3
The test system of test [10] is Rattus norvegicus. Briefly: Bone Formation rate/bone measured Histomorphometrically after a dose of 6000 ug/kg in proximal tibial metaphysis. The test is classed as functional. The essentials: as §5
In test [11] the test system is Rattus norvegicus. As to the kind of experiment: Connectivity density measured using micro Computed Tomography(CT) after a dose of 6000 ug/kg in Vertebral Bone. It is filed as functional. The essentials:
as §2

Test [12] has as its system Rattus norvegicus. Briefly: Directly measured thickness measured using micro Computed Tomography(CT) after a dose of 6000 ug/kg in Vertebral Bone. It is filed as functional. A digest of the protocol: as §2
Test [13] deals with Rattus norvegicus. Briefly: Endosteal eroded surface measured Histomorphometrically after a dose of 6000 ug/kg in Tibial Diaphysis. It is filed as functional. A digest of the protocol: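 Tibial histomorphometry in 6-month-old rats, OVX 60 days before treatment, then daily injection for 60 days. Vehicle was acetate-buffered saline with methylcellulose and polyoxyethylenesorbitan monooleate. Rats received xylenol orange 90 mg/kg before treatment and calcein 10 mg/kg at 14 and 4 days pre-sacrifice. Rats were killed by cardiac puncture under ketamine/xylazine. Groups were compared with vehicle by ANOVA plus LSD test.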

Test [14] deals with Rattus norvegicus. As to the kind of experiment: Trabecular no measured Histomorphometrically after a dose of 6000 ug/kg in proximal tibial metaphysis. It is filed as functional, Trabecula. The essentials:
as §4

Test [15] deals with Rattus norvegicus. As to the kind of experiment: Mineralizing apposition measured Histomorphometrically after a dose of 6000 ug/kg in […]. It is filed as functional.
Test [16] deals with Rattus norvegicus. Briefly: Derived trabecular no measured using micro Computed Tomography(CT) after a dose of 6000 ug/kg in Vertebral Bone. The test is classed as functional, Trabecula. The essentials: as §2
Test [17] concerns Rattus norvegicus. As to the kind of experiment: Bone Volume /Tissue Volume (%)measured Histomorphometrically after a dose of 6000 ug/kg in proximal tibial metaphysis. The test is classed as functional. The essentials: as §5
The test system of test [18] is Rattus norvegicus. Briefly: Derived trabecular thickness measured using micro Computed Tomography(CT) after a dose of 6000 ug/kg in Vertebral Bone. The test is classed as functional, Trabecula. The essentials: as §2

As to `CCCCC[C@H](O)/C=C/[C@H]1[C@H](O)CC(=O)[C@@H]1C/C=C\CCCC(=O)O` [DINOPROSTONE], in [1], the Marrow area was determined as 0.76 mm. The Activity in test [2] is on record as 36.23%; in test [3] it was 43.79%; in [6] it was 45.62%; in test [10], 394.7%; in [17], 11.65%. Further, the Tissue area in [4] is 5.22 mm. Moreover, the Trabecular thickness in test [5] was 66.14. Also, the Mineral apposition rate in test [7] stood at 1.19 µm/day. In test [8], this compound came in with an Endosteal mineralizing surface of 61.22%. Also, the Periosteal mineralizing surface in test [9] was 58.37%. Also, the Connectivity density in [11] is 47.81 mm**-3. Besides, the Directly measured thickness in test [12] was 149 µm. Moreover, in test [13], the Endosteal eroded surface was found to be 0.79%. The same compound registered a Trabecular no. in test [14] of 1.76. In [15], this compound returned a Mineralizing apposition rate of 1.33 µm/day. Also, the Derived trabecular number in test [16] was 4.6 1/mm. This compound also had a Derived trabecular thickness in [18] of 95.1 µm.

These data come from ChEMBL document CHEMBL1134785, “Synthesis and biological evaluation of prostaglandin-F alkylphosphinic acid derivatives as bone anabolic agents for the treatment of osteoporosis” (J Med Chem, 2001).
